From PMC2610486 (Bioorganic & medicinal chemistry, 2008)

Legend:
[1] = target: T1, Cyp4F2 (tocopherol-ω-hydroxylase) (Homo sapiens, UniProt P78329); assay: Inhibition of γ-tocopherol metabolism; format: cell-based; conditions: HepG2 cells; at concentrations as low as 250 nM
T1 sequence (P78329 5-520): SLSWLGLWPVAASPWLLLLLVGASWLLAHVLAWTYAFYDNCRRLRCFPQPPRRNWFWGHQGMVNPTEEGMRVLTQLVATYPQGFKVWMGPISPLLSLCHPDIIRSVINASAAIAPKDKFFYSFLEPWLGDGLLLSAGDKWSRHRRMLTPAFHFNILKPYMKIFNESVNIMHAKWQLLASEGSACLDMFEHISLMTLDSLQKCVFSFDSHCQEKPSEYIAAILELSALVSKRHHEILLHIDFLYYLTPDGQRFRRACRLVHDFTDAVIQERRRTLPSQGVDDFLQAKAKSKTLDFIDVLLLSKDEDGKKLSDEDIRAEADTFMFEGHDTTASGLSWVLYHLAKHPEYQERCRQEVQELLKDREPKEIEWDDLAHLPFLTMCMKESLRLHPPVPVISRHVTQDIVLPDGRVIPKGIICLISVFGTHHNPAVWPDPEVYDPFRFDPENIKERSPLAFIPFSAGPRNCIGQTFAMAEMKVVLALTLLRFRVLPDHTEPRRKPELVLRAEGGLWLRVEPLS

[2] = test system: HepG2 cells; format: cell-based, human; conditions: HepG2 cultures
[3] = test system: tocopherol ω-hydroxylase; assay: Tissue enrichment in δ-tocopherol in mice fed δ-tocopherol with or without 1; format: in vivo, mouse
Method in brief: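 Two groups of three male FVB/N mice were fed 10 days on ground chow with δ-tocopherol (6000 mg/kg diet), with or without test compound (500 mg/kg diet). Compound in ethanol and δ-tocopherol were premixed in diglyceride oil, then added to chow. Mice were fasted 5 h and euthanised. Plasma, liver and bile tocopherols were measured by GC-MS with d9-α-tocopherol internal standard. Results are δ-/α-tocopherol ratios, given as means and SD.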

[4] = target: CYP3A4 (Homo sapiens, UniProt P08684); assay: Testosterone-6-hydroxylase activity in HepG2/C3A cell culture; format: cell-based; conditions: HepG2/C3A cultures; 50 µM testosterone, 48 hr
Method in brief: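 Confluent HepG2 cultures were pre-incubated 4 h with test compound or ethanol control, then 50 µM testosterone was added. After 48 h incubation, medium was extracted with ethyl acetate and 6-hydroxytestosterone, as its trimethylsilyl ether, was quantified by GC-MS. Results are percent inhibition, given as means and standard deviation.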

[5] = male FVB/N mice, 500 mg 1 per kg diet with δ-tocopherol 6000 mg per kg diet, 10 days, P<0.05

Sequence of CYP3A4 (P08684 whole entry): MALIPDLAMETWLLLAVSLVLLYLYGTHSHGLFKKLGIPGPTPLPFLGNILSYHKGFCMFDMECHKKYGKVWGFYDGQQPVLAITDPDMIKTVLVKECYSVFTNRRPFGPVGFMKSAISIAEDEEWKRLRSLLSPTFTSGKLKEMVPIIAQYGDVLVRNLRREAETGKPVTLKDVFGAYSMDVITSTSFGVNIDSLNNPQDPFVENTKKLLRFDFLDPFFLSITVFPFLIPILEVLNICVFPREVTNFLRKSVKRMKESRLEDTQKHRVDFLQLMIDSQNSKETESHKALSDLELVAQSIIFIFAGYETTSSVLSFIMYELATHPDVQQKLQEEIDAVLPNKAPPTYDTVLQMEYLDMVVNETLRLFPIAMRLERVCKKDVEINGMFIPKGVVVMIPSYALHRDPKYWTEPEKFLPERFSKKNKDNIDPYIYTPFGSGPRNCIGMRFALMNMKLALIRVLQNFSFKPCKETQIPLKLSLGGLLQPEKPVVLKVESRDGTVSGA

| SMILES | Inhibition of γ-tocopherol metabolism [1] | Effect on total cell protein [2] | Morphology of monolayers [2] | Level of δ-tocopherol in mice ([3]; 1 at 500 mg per kg of diet that also contained δ-tocopherol) | Change in δ-tocopherol / α-tocopherol ratio in bile [3, 5] | Change in δ-tocopherol / α-tocopherol ratio in liver [3, 5] | Effect on α-tocopherol status ([3]; mice fed δ-tocopherol with or without 1) | Effect on testosterone-6-hydroxylase (CYP3A4) activity (qualitative) [4] |
| --- | --- | --- | --- | --- | --- | --- | --- | --- |
| Cc1c(C)c2c(c(C)c1O)CC[C@@](C)(CCCCCCCCCn1ccnc1)O2 [Compound 1, (R)-2-(9-(1H-imidazol-1-yl)nonyl)-2,5,7,8-tetramethylchroman-6-ol] | complete inhibition | no effect | normal | raised | tripled | doubling | no evidence that α-tocopherol status was affected | inhibited |
| Cc1c(C)c2c(c(C)c1O)CC[C@@](C)(CCCCCCCCCn1cncn1)O2 [Compound 2, (R)-2-(9-(1H-1,2,4-triazol-1-yl)nonyl)-2,5,7,8-tetramethylchroman-6-ol] | – | – | – | – | – | – | – | inhibited |
| Cc1c(C)c2c(c(C)c1O)CC[C@@](C)(CCCCCCCCCn1ccnn1)O2 [Compound 3, (R)-2-(9-(1H-1,2,3-triazol-1-yl)nonyl)-2,5,7,8-tetramethylchroman-6-ol] | – | – | – | – | – | – | – | inhibited |
